Most compounds without a hit are left out; they make up all but 3.9% or so of the library.
XBP1 UPR activ: activators of adaptive arm of unfolded protein response (XBP1); CHO-XBP1 luciferase reporter, IRE1-XBP1 UPR activation, luminescence; percent of tunicamycin response, DMSO as zero; activation, % at 20 µM; 330,000 compounds, 0.33% hits; AID 463104;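 active = versus positive control, 20 µM dose yields 30% or more activation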;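 note: 100% = tunicamycin at 10 µg/mL and 0% = DMSO only wells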
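Material: CHO cell line with stable XBP1 luciferase reporter; schedule: 16-18 h cell attachment at 37 °C, then 6 h compound exposure; signal: glow luminescence from Steady-Glo reagent; medium: serum-containing F12 medium, 10% FBS; benchmarks: tunicamycin 10 µg/mL and vehicle-only wells; read-out: percent activation relative to tunicamycin reference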
tim23-1 inh: tim23-1 yeast growth inhibition; inhibition, % at 20 µM; 330,000 compounds, 1.3% hits; S. cerevisiae tim23-1 growth, BacTiter-Glo luminescence, 24 h;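 active = growth inhibition of the mutant yeast at or above 50%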;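 note: temperature-sensitive mutant grown at 25 °C; plate controls were DMSO-treated mutant yeast for no effect and medium wells lacking yeast for full effect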
TIM10 inh: inhibits growth of TIM10 yeast strain. 330,000 compounds, 1.4% hits. AID 463195. S. cerevisiae TIM10 strain growth, BacTiter-Glo luminescence, 24 h. inhibition, % at 10 µM;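 active = inhibition of 40% or more at the single tested concentration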;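 note: wild-type TIM10 isogenic control strain grown at permissive 25 °C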
UPR CHOP act: apoptotic UPR (CHOP) activation. 330,000 compounds, 0.34% hits. CHO-CHOP luciferase reporter, luminescence; percent of tunicamycin response over DMSO baseline. activation, % at 10 µM. AID 449763;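 active = at 10 µM dose, activation of 40% or more, normalized to positive control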;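 note: 100% = tunicamycin at 10 µg/mL and 0% = DMSO alone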
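System: CHO-CHOP luciferase reporter cell line; amount: 500 cells/well; buffer or medium: F12 medium containing 10% fetal bovine serum; incubation: 6 h compound exposure at 37 °C after overnight seeding; measured by: luciferase luminescence after 10 min with Steady-Glo reagent; evaluation: % reporter activation, DMSO baseline versus tunicamycin full activation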
tim10-1 inh: tim10-1 yeast growth inhibition; inhibition, % at 20 µM; S. cerevisiae tim10-1 ts strain growth, BacTiter-Glo, 24 h; 330,000 compounds, 2.2% hits;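 active = inhibition of at least 40%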;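 note: mutant grown at 25 °C; 0% = DMSO wells with yeast and 100% = wells holding no yeast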
tim10 confirm: TIM10 yeast growth inhibition, confirmed; shares compounds with TIM10 inh; S. cerevisiae tim10 strain growth, BacTiter-Glo luminescence, 24 h; inhibition, % at 10 µM; 4,600 compounds, 63% hits;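 active = inhibition of yeast growth at or above a set limit in either of two replicates at 10 µM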;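 note: this counterscreen used the strain with wild-type TIM10; 0% = yeast with DMSO and 100% = medium wells lacking yeast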
tim23-1 conf: confirmation of tim23-1 mutant yeast growth inhibitors | S. cerevisiae tim23-1 growth, BacTiter-Glo luminescence, 24 h | shares compounds with tim23-1 inh | inhibition, % at 20 µM | 4,400 compounds, 83% hits;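 active = inhibition above about 39% in either of two replicate wells at 20 µM, limit read from the data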;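 note: temperature-sensitive tim23-1 mutant grown at 25 °C; 0% = DMSO wells with yeast and 100% = medium wells without yeast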
* hit, by the source's call; . = no result given.

SMILES | XBP1 UPR activ | tim23-1 inh | TIM10 inh | UPR CHOP act | tim10-1 inh | tim10 confirm | tim23-1 conf
NC(N)=N/N=C/c1ccccc1 | -3 | 4 | 11 | 0 | -3 | . | .
COc1ccc(-c2onc(C)c2-c2cnn(-c3ccccc3)c2)c(O)c1C | 0 | 38 | 24 | 0 | 19 | . | .
O=C(/C=C/c1cccc([N+](=O)[O-])c1)c1ccco1 | -1 | 64* | 62* | 2 | 35 | 76* | 3
O=c1cc(C(F)(F)F)nc(SC/C=C/c2ccccc2)[nH]1 | 3 | 38 | 20 | 2 | 27 | . | .
O=C(CCOc1ccccc1)Nc1ccc(Cl)c(S(=O)(=O)N2CCOCC2)c1 | -3 | 20 | -2 | 2 | 13 | . | .
O=C(Nc1nccs1)c1ccc2c(=O)n3c(nc2c1)CCCCC3 | -3 | 52* | 49* | 4 | 6 | 44* | 66*
CSC1=NC(=O)/C(=C\c2cccc3ccccc23)S1 | 1 | 76* | 41* | 1 | 12 | 26 | 51*
Cc1cccc(-c2nc(Nc3cccc(O)c3)c3ccccc3n2)c1 | 7 | 78* | 53* | 1 | 6 | 50* | 24
CCc1c(C2(O)CCCCC2)[nH]c2cc(C(F)(F)F)ccc12 | 2 | 67* | 51* | 0 | 36 | 61* | -14
O=C(/C=C\Nc1ccccn1)c1ccccc1 | -9 | 52* | 48* | -4 | 11 | 52* | 80*
COc1ccc(-n2nc3c(c2NC(=O)C(C)Oc2ccccc2)CS(=O)(=O)C3)cc1 (centres undefined) | -1 | 3 | 0 | -2 | -3 | . | .
O=C(c1ccco1)N1CCN(c2nnc(-c3ccccc3)c3ccccc23)CC1 | -1 | 51* | 40 | 0 | 32 | 5 | 30
COc1cccc(C(=O)NCCS(=O)(=O)NC2CCCC2)c1 | -2 | 6 | 5 | -1 | 10 | . | .
NC(=O)NOCc1ccccc1 | 6 | -3 | -11 | 1 | -6 | . | .
CCN1C(=O)C(CC(=O)Nc2ccc(OC)cc2)N(Cc2ccc(OC)c(OC)c2)C1=S (centres undefined) | 1 | 6 | 6 | 1 | 8 | . | .
O=S1(=O)c2ccccc2N=NN1Cc1ccc(Cl)c(Cl)c1 | 0 | -3 | 14 | 1 | 28 | . | .
CC(C)C[C@@H]1NC(=O)[C@H](Cc2ccccc2)N(C)C(=O)[C@H](C)NC(=O)c2ccccc2NC(=O)[C@H](Cc2ccc(O)cc2)N(C)C1=O | 1 | 1 | 3 | 8 | -2 | . | .
COCCN(Cc1ccccc1)C(=O)C1CCN(S(=O)(=O)c2ccc3c(c2)OCCO3)CC1 | -4 | -12 | 9 | 2 | -5 | . | .
O=C(NC1=NCCS1)c1sc2ccccc2c1Cl | 4 | 73* | 46* | 3 | 36 | 37* | 80*
Nc1nc(-c2cc(-c3ccccc3)no2)cs1 | -5 | 80* | 51* | 1 | 26 | 58* | 75*
COc1cccc(/C=N/NC(N)=S)c1OCc1cccc(Cl)c1 | 1 | 20 | 46* | 0 | 36 | 48* | .
Cc1ccc2nc(NC(=O)Cn3nc(C)c([N+](=O)[O-])c3C)sc2c1 | -1 | 51* | 48* | 0 | 25 | -9 | 65*
Cc1ccc2nc(NC(=O)COC(=O)c3ccccn3)sc2c1 | -1 | 59* | 43* | 5 | 19 | 26 | 70*
Cc1ccccc1-n1c(-c2csc(C)c2C)n[nH]c1=S | 3 | 16 | 18 | 4 | 28 | . | .
O=C(COC(=O)c1cc(=O)[nH]c2ccccc12)NC(=O)c1ccccc1 | -3 | -10 | 6 | 1 | 18 | . | .
SMILES | XBP1 UPR activ | tim23-1 inh | TIM10 inh | UPR CHOP act | tim10-1 inh | tim10 confirm | tim23-1 conf
CCC(C)c1ccccc1NC(=S)NC(=O)c1ccco1 (centres undefined) | -1 | 54* | 41* | -1 | 35 | 25 | 36
Cc1ccccc1-c1noc(-c2ccc(O)cc2)n1 | 2 | 88* | 48* | 3 | 31 | 62* | 73*
O=C(Nc1nccs1)c1ccc2ccccc2c1 | -3 | 54* | 46* | 3 | -27 | 52* | 63*
COc1cc(/C=C2\C(C)=C(C#N)c3nc(N)c(C#N)c(C)c32)ccc1OCC(=O)O | -2 | 61* | 44* | -2 | 39 | 31* | 48*
O=C(Nc1cccc(-c2cc3ccccc3oc2=O)c1)c1ccc(Br)o1 | -1 | 56* | 43* | 0 | 39 | 47* | 62*
COc1ccc(C(=O)Nc2ccccc2C(=O)Nc2cccc(C)n2)cc1 | 0 | 31 | 25 | 0 | 29 | . | .
Clc1cccc(Nc2ncnc3ccc(Br)cc23)c1 | -3 | 54* | 48* | -1 | 34 | 44* | 50*
C#CCOCCOCCOCCNc1nc(N2CCOCC2)nc(N2CCN(C(=O)CCCCCCCCCCNC(=O)[C@@H]([C@H](C)CC)n3cc(CCCCCN)nn3)CC2)n1 | 0 | 16 | 8 | 0 | 9 | . | .
Cc1cccnc1NC(=O)c1ccc([N+](=O)[O-])o1 | -1 | 27 | 9 | 1 | 17 | . | .
O=C(Nc1ccc2c(c1)CCC2)c1cccs1 | 4 | 53* | 45* | 3 | 34 | 35* | 49*
COc1ccc(-c2cc(C3CCN(c4ccc(C(C)=O)cc4[N+](=O)[O-])CC3)[nH]n2)cc1 | 3 | 21 | 29 | 5 | 35 | . | .
Cc1c(C(=O)OC2CCCCC2)[nH]c2c1C(=O)CC(C)(C)C2 | -2 | 21 | 96* | 1 | -7 | -7 | .
CCC(O)(CC)C(=O)N/N=C/c1cc(Br)cc(Br)c1O | 1 | 67* | 58* | -1 | 14 | 49* | 73*
CN(C)/C(=N\S(=O)(=O)c1ccccc1)c1ccc(F)cc1 | -5 | 4 | 61* | 0 | -11 | 0 | .
CCCCN=Cc1sc2ccc(OCC)cc2c1O | 1 | 58* | 43* | 6 | 31 | 27* | 54*
C=CCN1C(=O)c2ccc(C(=O)N(C)CC(=O)Nc3ccccc3C(F)(F)F)cc2C1=O | -3 | -9 | -13 | -1 | -18 | . | .
O=C(Nc1ccccc1-c1ccccc1)C12CC3CC(CC(C3)C1)C2 | 2 | 34 | 50* | -3 | 34 | 39* | .
CC(C)OCCCNC(=O)COc1ccc2oc3c(c2c1)CCCC3 | -6 | 27 | 12 | -1 | 30 | . | .
COc1ccc(CNC(=S)N/N=C/c2ccncc2)cc1 | -2 | -14 | 34 | -1 | 35 | . | .
Cn1c(SCc2ccc(Br)cc2)nnc1-c1cccs1 | 1 | 57* | 57* | 0 | 37 | 30* | 61*

Assay outcomes: PubChem BioAssay, Sanford-Burnham Center for Chemical Genomics
